In brackets after ≈: the same amount, converted by molar mass.
What was measured:
P2X purinoceptor 7 [1] = biological target: T1, P2X purinoceptor 7 (Homo sapiens, UniProt Q99572); test: Antagonist activity at human P2X7R expressed in BzATP-stimulated human 1321N1 cells incubated for 20 mins followed by BzATP stimulation measured every 1 sec for 60 secs followed by 3 sec intervals for 4 mins by FLIPR Ca2+ assay in presence of ionomycin; type: cell-based
T1 sequence (Q99572 whole entry): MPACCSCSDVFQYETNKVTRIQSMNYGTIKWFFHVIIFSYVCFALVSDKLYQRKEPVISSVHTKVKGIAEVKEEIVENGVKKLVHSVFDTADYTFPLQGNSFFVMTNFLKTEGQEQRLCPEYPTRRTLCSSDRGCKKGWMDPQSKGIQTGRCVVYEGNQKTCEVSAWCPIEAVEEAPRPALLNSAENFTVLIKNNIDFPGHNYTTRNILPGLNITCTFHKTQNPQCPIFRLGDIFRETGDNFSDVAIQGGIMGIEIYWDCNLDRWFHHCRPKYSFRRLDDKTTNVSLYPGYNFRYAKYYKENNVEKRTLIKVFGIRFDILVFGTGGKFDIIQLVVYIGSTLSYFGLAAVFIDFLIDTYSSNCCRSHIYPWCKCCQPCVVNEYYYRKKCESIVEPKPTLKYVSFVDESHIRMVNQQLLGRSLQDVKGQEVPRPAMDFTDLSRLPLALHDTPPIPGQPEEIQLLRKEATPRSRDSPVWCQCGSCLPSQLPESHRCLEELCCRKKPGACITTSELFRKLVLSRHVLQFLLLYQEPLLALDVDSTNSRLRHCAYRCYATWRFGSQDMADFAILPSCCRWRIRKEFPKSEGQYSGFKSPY
Outline: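 1321N1 cells stably expressing human P2X7R, stimulated with BzATP; calcium flux read on FLIPR. IC50 is the mean of n ≥ 2 runs, each including a positive control.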

[2] = Intrinsic clearance in rat liver microsomes assessed per mg of protein at 1 uM after 1 hr by LC/MS/MS analysis; type: ADME; details: read-out: CLH
[3] = Intrinsic clearance in human liver microsomes assessed per mg of protein at 1 uM after 1 hr by LC/MS/MS analysis; type: ADME; details: read-out: CLH
[4] = Drug degradation in human plasma at 10 uM after 4 hrs by LC/MS/MS analysis; type: ADME, cell-free; details: read-out: Drug degradation
P2X purinoceptor 7 [5] = biological target: T1, P2X purinoceptor 7; test: Antagonist activity at P2X7R in human whole blood assessed as inhibition of LPS-induced IL-1beta production incubated for 30 mins followed by ATP addition for 30 mins by ELISA assay; type: tissue-based
[6] = Half life in rat at 0.5 mg/kg, iv administered as single dose; type: ADME, organism-based; details: in vivo
Outline: (§1)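 Single-dose rat PK: iv at 0.5 mg/kg and po at 2 mg/kg. n ≥ 2 animals per time point. Oral AUC normalized to dose; clearance, Vdss and half-life taken from the iv arm.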

Salmonella typhimurium = test: Genotoxicity in Salmonella typhimurium by Ames test; type: toxicity, organism-based; details: salmonella enterica subsp. enterica serovar typhimurium
[7] = Volume of distribution at steady state in rat at 2 mg/kg, po and 0.5 mg/kg, iv administered as single dose; type: ADME, organism-based; details: in vivo, read-out: Vdss
Outline: (§2)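 Rats given a single dose, iv 0.5 mg/kg or po 2 mg/kg, with n ≥ 2 per time point. Bioavailability is derived from the po and iv exposures. Vdss is reported in L/kg.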

Liver microsome [8] = test: Drug metabolism in human liver microsomes assessed as GSH adduct UV peak area at 20 uM preincubated for 5 mins followed by NADPH addition measured after 60 mins by LC/MS/MS analysis relative to total area of GSH adduct, other metabolites, parent compound; type: ADME; details: 1 h
[9] = Solubility of compound by lyophilization solubility assay; type: physicochemical
Cytochrome P450 2C9 = Cytochrome P450 2C9 (Homo sapiens, UniProt P11712); test: Inhibition of human CYP2C9 by fluorescence assay; type: ADME
Outline: (§3)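 IC50 values for CYP3A4, CYP2D6 and CYP2C9 from a fluorescence-based inhibition assay; average of n ≥ 2.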

Cytochrome P450 3A4 = Cytochrome P450 3A4 (Homo sapiens, UniProt P08684); test: Inhibition of human CYP3A4 by fluorescence assay; type: ADME; outline: as §3
Cytochrome P450 2D6 = Cytochrome P450 2D6 (Homo sapiens, UniProt P10635); test: Inhibition of human CYP2D6 by fluorescence assay; type: ADME; outline: as §3
[10] = Clearance in rat at 0.5 mg/kg, iv administered as single dose; type: ADME, organism-based; details: in vivo; outline: as §1
Rattus norvegicus = test: Dose normalized AUC in rat at 2 mg/kg, po administered as single dose; type: ADME, organism-based; details: in vivo; outline: as §1
[11] = Oral bioavailability in rat at 2 mg/kg administered as single dose; type: ADME, organism-based; details: in vivo; outline: as §2
Liver microsome [12] = test: Retention time of the compound in rat liver microsomes at 20 uM by LC/UV chromatogram analysis; type: ADME
Liver microsome [13] = test: Retention time of the compound in human liver microsomes at 20 uM by LC/UV chromatogram analysis; type: ADME
Liver microsome [14] = test: Drug metabolism in rat liver microsomes assessed as GSH adduct UV peak area at 20 uM preincubated for 5 mins followed by NADPH addition measured after 60 mins by LC/MS/MS analysis relative to total area of GSH adduct, other metabolites, parent compound; type: ADME; details: 1 h
Liver microsome [15] = test: Metabolic stability in human liver microsomes assessed as GSH adduct formation at 20 uM preincubated for 5 mins followed by NADPH addition measured after 60 mins by LC/MS/MS analysis; type: ADME; details: 1 h
Outline: (§4)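 Liver microsomes (human or rat) incubated with compound and glutathione. The GSH adduct is quantified by UV chromatography as % relative peak area versus the summed areas of GSH adduct, other metabolites and parent compound.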

Liver microsome [16] = test: Metabolic stability in rat liver microsomes assessed as GSH adduct formation at 20 uM preincubated for 5 mins followed by NADPH addition measured after 60 mins by LC/MS/MS analysis; type: ADME; details: 1 h; outline: as §4
[17] = Drug level in solid phase treated with (4S)-N-[4-Chloro-5-(2-hydroxyethoxy)-2-methyl-phenyl]-4-(4-fluorophenyl)-2-oxo-3,4-dihydro-1H-pyridine-5-carboxamide after 1 month; type: physicochemical; details: 730.5 h

Sequence of Cytochrome P450 3A4 (P08684 whole entry): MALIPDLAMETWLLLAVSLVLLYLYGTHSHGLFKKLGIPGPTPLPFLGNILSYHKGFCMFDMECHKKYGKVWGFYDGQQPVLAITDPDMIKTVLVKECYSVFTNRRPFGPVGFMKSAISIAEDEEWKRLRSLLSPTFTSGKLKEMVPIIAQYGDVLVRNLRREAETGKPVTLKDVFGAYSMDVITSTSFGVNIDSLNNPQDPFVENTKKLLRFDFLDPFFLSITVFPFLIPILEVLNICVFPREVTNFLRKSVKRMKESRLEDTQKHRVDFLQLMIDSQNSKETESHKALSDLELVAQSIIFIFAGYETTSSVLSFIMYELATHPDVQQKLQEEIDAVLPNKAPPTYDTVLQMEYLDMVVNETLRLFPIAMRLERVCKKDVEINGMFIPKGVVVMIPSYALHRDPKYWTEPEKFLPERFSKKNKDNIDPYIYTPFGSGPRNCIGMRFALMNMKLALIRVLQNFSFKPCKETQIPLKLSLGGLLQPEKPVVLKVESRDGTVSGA
Sequence of Cytochrome P450 2D6 (P10635 whole entry): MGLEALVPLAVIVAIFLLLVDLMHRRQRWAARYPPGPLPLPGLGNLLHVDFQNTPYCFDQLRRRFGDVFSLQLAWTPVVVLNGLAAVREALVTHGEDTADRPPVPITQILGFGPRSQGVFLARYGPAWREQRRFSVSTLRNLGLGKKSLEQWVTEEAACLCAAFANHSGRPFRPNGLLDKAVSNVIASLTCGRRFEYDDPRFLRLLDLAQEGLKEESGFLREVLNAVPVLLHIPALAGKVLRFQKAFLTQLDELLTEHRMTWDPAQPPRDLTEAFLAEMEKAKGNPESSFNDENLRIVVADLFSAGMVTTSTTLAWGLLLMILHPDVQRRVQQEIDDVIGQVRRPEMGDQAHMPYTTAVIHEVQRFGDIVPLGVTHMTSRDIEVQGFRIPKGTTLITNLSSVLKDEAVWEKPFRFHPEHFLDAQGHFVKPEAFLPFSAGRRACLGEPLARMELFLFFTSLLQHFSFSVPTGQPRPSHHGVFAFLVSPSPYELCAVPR
Sequence of Cytochrome P450 2C9 (P11712 whole entry): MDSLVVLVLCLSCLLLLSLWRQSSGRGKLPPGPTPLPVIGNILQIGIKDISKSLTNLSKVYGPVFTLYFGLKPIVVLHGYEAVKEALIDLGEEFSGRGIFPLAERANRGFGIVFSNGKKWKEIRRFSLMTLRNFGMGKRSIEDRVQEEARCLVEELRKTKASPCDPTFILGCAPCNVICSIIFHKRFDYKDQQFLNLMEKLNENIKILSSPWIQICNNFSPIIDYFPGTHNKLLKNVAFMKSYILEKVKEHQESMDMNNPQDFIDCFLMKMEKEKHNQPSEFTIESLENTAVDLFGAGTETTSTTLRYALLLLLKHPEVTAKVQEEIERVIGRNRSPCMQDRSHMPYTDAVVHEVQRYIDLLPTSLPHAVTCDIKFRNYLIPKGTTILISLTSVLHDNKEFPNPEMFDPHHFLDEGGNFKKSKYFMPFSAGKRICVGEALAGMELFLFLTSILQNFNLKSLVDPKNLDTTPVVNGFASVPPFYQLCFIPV

Row | SMILES | IC50 (P2X purinoceptor 7 [1]) | IC50 (P2X purinoceptor 7 [5]) | Activity (Salmonella typhimurium) | also measured
1 | COc1cc(I)c(CC(=O)N2C=CC(=O)C[C@H]2c2ccccc2)cc1OC | 38 nM | – | – | –
2 | COc1cc(C)c(NC(=O)N2C=CC(=O)C[C@H]2c2ccc(F)cc2)cc1OC | 12 nM | – | – | microsomal CLint at 1 µM [2]: 25 µL/min/mg; microsomal CLint at 1 µM [3]: 8.2 µL/min/mg
3 | Cc1cc(Cl)c(OCCO)cc1NC(=O)N1C=CC(=O)C[C@H]1c1ccc(F)cc1 | 9 nM | – | – | metabolised at 4 h, 10 µM [4]: 50%
4 | Cc1cc(F)c(-c2ccnn(C)c2=O)cc1NC(=O)C1=CN(C)C(=O)C[C@H]1c1ccc(F)cc1 | 8 nM | 13 nM | Non-toxic | half-life [6]: 1 h; Vd [7]: 1 L/kg; Stability (Liver microsome [8]): Stable; solubility [9]: 322 µg/mL (≈ 693 µM); IC50 (Cytochrome P450 2C9): > 32000 nM; IC50 (Cytochrome P450 3A4): > 32000 nM; IC50 (Cytochrome P450 2D6): > 32000 nM; clearance [10]: 17 mL/min/kg; AUC (Rattus norvegicus): 1121 ng·h/mL; bioavailability [11]: 64%
5 | COc1cc(Br)c(NC(=O)N2C=CC(=O)C[C@H]2c2ccc(F)cc2)cc1OC | 9 nM | – | – | Retention_time (Liver microsome [12]): 16.58 min; Retention_time (Liver microsome [13]): 16.58 min
6 | Cc1ccc(-n2ccccc2=O)cc1NC(=O)C1=CN(C)C(=O)N[C@H]1c1ccc(F)cc1 | 22 nM | 21 nM | Non-toxic | –
7 | Cc1cc2cnn(CCO)c2cc1NC(=O)C1=CNC(=O)C[C@H]1c1ccc(F)cc1 | 23 nM | 47 nM | – | –
8 | COc1cc(NC(=O)N2C=CC(=O)C[C@H]2c2ccc(F)cc2)c(Br)c(SC[C@H](NC(=O)CC[C@H](N)C(=O)O)C(=O)NCC(=O)O)c1O | – | – | – | Retention_time (Liver microsome [12]): 10.74 min; Retention_time (Liver microsome [13]): 10.74 min
9 | Cc1ccc(-c2ccnn(CCO)c2=O)cc1NC(=O)C1=CN(C)C(=O)C[C@H]1c1ccc(F)cc1 | – | 17 nM | Non-toxic | –
10 | COc1cc(Br)c(NC(=O)N2C=CC(=O)CC2c2ccccc2)cc1OC (racemic) | 39 nM | – | – | microsomal CLint at 1 µM [2]: 78 µL/min/mg; microsomal CLint at 1 µM [3]: 22 µL/min/mg
11 | O=C1C=CN(C(=O)Nc2cc(OCCO)c(Cl)cc2Br)[C@H](c2ccc(F)cc2)C1 | 40 nM | – | – | –
12 | COc1cc(NC(=O)N2C=CC(=O)C[C@H]2c2ccc(F)cc2)c(Br)cc1F | 32 nM | – | – | –
13 | COc1cc(Br)c(NC(=O)C2=CNC(=O)C[C@H]2c2cccc(F)c2)cc1OC | 9 nM | 107 nM | – | –
14 | COc1cc(NC(=O)N2C=CC(=O)C[C@@H]2c2ccccc2)c(Br)cc1Cl | > 10000 nM | – | – | –
15 | Cc1ccc(-n2ncccc2=O)cc1NC(=O)C1=CN(C)C(=O)C[C@H]1c1ccc(F)cc1 | – | 33 nM | Non-toxic | –
16 | COc1cc(I)c(CC(=O)N2C=CC(=O)CC2c2ccccc2)cc1OC (racemic) | 104 nM | – | – | microsomal CLint at 1 µM [2]: 548 µL/min/mg; microsomal CLint at 1 µM [3]: 168 µL/min/mg
17 | O=C1C=CN(C(=O)Nc2ccc3ncccc3c2Br)[C@H](c2ccc(F)cc2)C1 | – | – | – | Stability (Liver microsome [15]): Stable; Stability (Liver microsome [16]): Stable
18 | Cc1cc(Cl)c(OCCO)cc1N | – | – | Toxic | Drug metabolism [17]: metabolite_detected
19 | COc1cc(NC(=O)N2C=CC(=O)C[C@H]2c2ccc(F)cc2)c(Br)cc1Cl | 37 nM | – | – | –

Now from value to compound, other results behind:

Row | IC50 (P2X purinoceptor 7 [1]) | IC50 (P2X purinoceptor 7 [5]) | SMILES | Activity (Salmonella typhimurium) | also measured
20 | – | 20 nM | Cc1ccc(-c2ccn[nH]c2=O)cc1NC(=O)C1=CN(C)C(=O)C[C@H]1c1ccc(F)cc1 | Toxic | –
21 | – | 6 nM | Cc1ccc(-c2ccnn(C)c2=O)cc1NC(=O)C1=CN(C)C(=O)C[C@H]1c1ccc(F)cc1 | Toxic | –
22 | 26 nM | 27 nM | CN1C=C(C(=O)Nc2cc(-c3ccn[nH]c3=O)ccc2F)[C@H](c2ccc(F)cc2)CC1=O | Non-toxic | –
23 | 9 nM | – | COc1cc(C)c(C)c(NC(=O)C2=CNC(=O)C[C@H]2c2ccc(F)cc2)c1 | – | –
24 | 30 nM | 17 nM | COC[C@H](O)Cn1c(=O)cnn(-c2ccc(C)c(NC(=O)C3=CN(C)C(=O)C[C@H]3c3ccc(F)cc3)c2)c1=O | Non-toxic | half-life [6]: 4 h; Vd [7]: 1.2 L/kg; Stability (Liver microsome [8]): Stable; solubility [9]: 1020 µg/mL (≈ 1910 µM); IC50 (Cytochrome P450 2C9): > 50000 nM; IC50 (Cytochrome P450 3A4): > 50000 nM; IC50 (Cytochrome P450 2D6): > 50000 nM; clearance [10]: 23 mL/min/kg; AUC (Rattus norvegicus): 279 ng·h/mL; Stability (Liver microsome [14]): Stable; bioavailability [11]: 20%
25 | 3800 nM | – | COc1cc(I)c(CC(=O)N2C=CC(=O)C[C@@H]2c2ccccc2)cc1OC | – | –
26 | 92 nM | – | COc1cc(Br)c(CC(=O)N2C=CC(=O)CC2c2ccccc2)cc1OC (racemic) | – | microsomal CLint at 1 µM [2]: 490 µL/min/mg; microsomal CLint at 1 µM [3]: 153 µL/min/mg
27 | 33 nM | – | COc1cc(NC(=O)N2C=CC(=O)C[C@H]2c2ccccc2)c(Br)cc1Cl | – | –
